Measured values published in ChEMBL document CHEMBL3853298, “Total synthesis and in vitro bioevaluation of clavaminols A, C, H & deacetyl clavaminol H as potential chemotherapeutic and antibiofilm agents” (Eur J Med Chem, 2016).
Values after ≈ are worked out from the molar mass of the structure shown. Active and inactive are the calls of the source. No cut-off for these calls is given here.

Columns and labels:
Bacillus subtilis [1] = experiment: Antibiofilm activity against Bacillus subtilis MTCC 121 incubated for 24 hrs under static condition by crystal violet staining-based assay; type: functional
Outline: (§1)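 Strains grown overnight in tryptone soy broth with 0.5% glucose. Compound (250 to 0) mixed with inoculum at 5 × 10^5 CFU/mL in polystyrene microtiter plates. Non-adherent cells washed off with PBS; wells stained with 0.1% crystal violet, dye solubilised in 95% ethanol, absorbance read at 540 nm. IC50 for 50% biofilm inhibition taken from dose-response curves. Triplicates, mean ± S.D.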

Candida albicans [2] = experiment: Antifungal activity against Candida albicans MTCC 3017 after 24 hrs by well diffusion method; type: functional; settings: MTCC 3017, 24 h
Outline: (§2)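 Candida/Issatchenkia lawns (0.1 mL suspension) on Mueller-Hinton agar; 6.0 mm bored wells receive compound across a 250 to 0.48 per-well dose range, methanol as negative control. Plates kept 24 h at 30 °C. MIC is the lowest concentration producing a visible inhibition zone. Duplicate runs, mean values.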

Escherichia coli = experiment: Bactericidal activity against Escherichia coli MTCC 739 after 24 hrs; type: functional; settings: MTCC 739, 24 h
Outline: (§3)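 Broth macrodilution in Mueller Hinton broth, compound serially diluted from 150 down to 0. Overnight bacterial culture added to a final 1.5 × 10^8 CFU/mL (0.5 McFarland), 24 h at 37 °C. Suspension then subcultured onto Mueller Hinton agar for 24 h at 37 °C. MBC is the lowest concentration killing the strain. Duplicates.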

Pseudomonas aeruginosa = experiment: Antibiofilm activity against Pseudomonas aeruginosa MTCC 2453 incubated for 24 hrs under static condition by crystal violet staining-based assay; type: functional; outline: as §1
Candida albicans [3] = experiment: Fungicidal activity against Candida albicans MTCC 7315 after 24 hrs; type: functional; settings: MTCC 7315, 24 h
Outline: (§4)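 Candida grown overnight in Mueller Hinton broth. Compound serially diluted in the same broth from 150 to 0 and inoculated to a final 1.5 × 10^8 CFU/mL (0.5 McFarland), then 24 h at 37 °C. Tube contents plated onto Mueller Hinton agar for 24 h at 37 °C. MFC is the lowest concentration killing the yeast. Duplicates.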

Candida albicans [4] = experiment: Fungicidal activity against Candida albicans MTCC 3958 after 24 hrs; type: functional; settings: MTCC 3958, 24 h; outline: as §4
Candida albicans [5] = experiment: Fungicidal activity against Candida albicans MTCC 227 after 24 hrs; type: functional; settings: MTCC 227, 24 h; outline: as §4
Candida albicans [6] = experiment: Antifungal activity against Candida albicans MTCC 854 after 24 hrs by well diffusion method; type: functional; settings: MTCC 854, 24 h; outline: as §2
Staphylococcus aureus [7] = experiment: Antibacterial activity against Staphylococcus aureus MTCC 96 after 24 hrs by well diffusion method; type: functional; settings: MTCC 96, 24 h
Outline: (§5)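 Bacteria spread (0.1 mL suspension) on Mueller-Hinton agar; 6.0 mm wells loaded with compound over a 250 to 0.48 per-well dose range, methanol as negative control. Incubated 24 h at 37 °C. MIC taken as the lowest concentration still giving an inhibition zone. Duplicates, mean reported.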

Micrococcus luteus [8] = experiment: Antibiofilm activity against Micrococcus luteus MTCC 2470 incubated for 24 hrs under static condition by crystal violet staining-based assay; type: functional; outline: as §1
[9] = Antifungal activity against Candida parapsilosis MTCC 1744 after 24 hrs by well diffusion method; type: functional; outline: as §2
Candida albicans [10] = experiment: Antifungal activity against Candida albicans MTCC 3958 after 24 hrs by well diffusion method; type: functional; settings: MTCC 3958, 24 h; outline: as §2
Candida albicans [11] = experiment: Antifungal activity against Candida albicans MTCC 7315 after 24 hrs by well diffusion method; type: functional; settings: MTCC 7315, 24 h; outline: as §2
Bacillus subtilis [12] = experiment: Bactericidal activity against Bacillus subtilis MTCC 121 after 24 hrs; type: functional; settings: MTCC 121, 24 h; outline: as §3
Raoultella planticola [13] = experiment: Bactericidal activity against Klebsiella planticola MTCC 530 after 24 hrs; type: functional; settings: MTCC 530, 24 h; outline: as §3
[14] = Cytotoxicity against human MCF7 cells assessed as cell growth inhibition by MTT assay; type: functional, cell-based
Candida albicans [15] = experiment: Antifungal activity against Candida albicans MTCC 227 after 24 hrs by well diffusion method; type: functional; settings: MTCC 227, 24 h; outline: as §2
Staphylococcus aureus [16] = experiment: Antibiofilm activity against Staphylococcus aureus MTCC 96 incubated for 24 hrs under static condition by crystal violet staining-based assay; type: functional; outline: as §1
Candida albicans [17] = experiment: Fungicidal activity against Candida albicans MTCC 854 after 24 hrs; type: functional; settings: MTCC 854, 24 h; outline: as §4
Candida albicans [18] = experiment: Antifungal activity against Candida albicans MTCC 1637 after 24 hrs by well diffusion method; type: functional; settings: MTCC 1637, 24 h; outline: as §2
Raoultella planticola [19] = experiment: Antibacterial activity against Klebsiella planticola MTCC 530 after 24 hrs by well diffusion method; type: functional; settings: MTCC 530, 24 h; outline: as §5
Micrococcus luteus [20] = experiment: Induction of intracellular ROS accumulation in Micrococcus luteus MTCC 2470 sessile biofilm cells at 2 to 4 ug/ml after 24 hrs by DCFH-DA staining-based assay; type: functional, cell-based
Outline: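 Intracellular ROS was measured in M. luteus MTCC 2470 biofilms grown in 24-well plates. Mature biofilms were treated and incubated 24 h at 30 °C together with […] DCFH-DA. Well contents were centrifuged at 5000 × g for 10 min. Fluorescence (ex 485/em 535 nm) was read separately for supernatant and for sessile cells resuspended in PBS. Triplicate, mean ± S.D.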

Candida albicans [21] = experiment: Fungicidal activity against Candida albicans MTCC 3018 after 24 hrs; type: functional; settings: MTCC 3018, 24 h; outline: as §4
[22] = Antifungal activity against Candida krusei MTCC 3020 after 24 hrs by well diffusion method; type: functional; settings: Pichia kudriavzevii; outline: as §2
[23] = Cytotoxicity against human SKOV3 cells assessed as cell growth inhibition by MTT assay; type: functional, cell-based; settings: SK-OV-3
[Candida] aaseri = Antifungal activity against Candida aaseri MTCC 1962 after 24 hrs by well diffusion method; type: functional; settings: Yamadazyma aaseri, MTCC 1962, 24 h; outline: as §2
Candida albicans [24] = experiment: Fungicidal activity against Candida albicans MTCC 1637 after 24 hrs; type: functional; settings: MTCC 1637, 24 h; outline: as §4

IC50 (Bacillus subtilis [1]): 4.3 µg/mL (≈ 21.4 µM)
MIC (Candida albicans [2]): 15.6 µg/mL (≈ 77.5 µM)
MIC (Candida albicans [6]): 15.6 µg/mL (≈ 77.5 µM)
MIC (Staphylococcus aureus [7]): 7.8 µg/mL (≈ 38.7 µM)
IC50 (Micrococcus luteus [8]): 0.8 µg/mL (≈ 3.97 µM)
MIC [9]: 31.2 µg/mL (≈ 155 µM)
MIC (Candida albicans [10]): 31.2 µg/mL (≈ 155 µM)
MIC (Candida albicans [11]): 15.6 µg/mL (≈ 77.5 µM)
MIC (Candida albicans [15]): 31.2 µg/mL (≈ 155 µM)
IC50 (Staphylococcus aureus [16]): 4.2 µg/mL (≈ 20.9 µM)
MIC (Candida albicans [18]): 31.2 µg/mL (≈ 155 µM)
MIC [22]: 7.8 µg/mL (≈ 38.7 µM)
MIC ([Candida] aaseri): 62.5 µg/mL (≈ 310 µM)
Structure (SMILES): CCCCCCCCC[C@H](O)[C@@H](C)N [CLAVAMINOL A]
MBC (Escherichia coli): 15.6 µg/mL (≈ 77.5 µM)
INH (Pseudomonas aeruginosa): 3.6 µg/mL
MFC (Candida albicans [3]): 31.2 µg/mL (≈ 155 µM)
MFC (Candida albicans [4]): 62.5 µg/mL (≈ 310 µM)
MFC (Candida albicans [5]): 31.2 µg/mL (≈ 155 µM)
MBC (Bacillus subtilis [12]): 15.6 µg/mL (≈ 77.5 µM)
MBC (Raoultella planticola [13]): 15.6 µg/mL (≈ 77.5 µM)
IC50 [14]: 18.2 µM
MFC (Candida albicans [17]): 31.2 µg/mL (≈ 155 µM)
MIC (Raoultella planticola [19]): 15.6 µg/mL (≈ 77.5 µM)
Activity (Micrococcus luteus [20]): Active
MFC (Candida albicans [21]): 31.2 µg/mL (≈ 155 µM)
IC50 [23]: 12.5 µM
MFC (Candida albicans [24]): 62.5 µg/mL (≈ 310 µM)
